PDI inh – blocks human protein disulfide isomerase activity. P07237. PDI insulin aggregation turbidity, A650, 90 min. inhibition, % at 10 µM. 350,000 compounds, 0.052% hits. AID 588391;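 active = mean inhibition across replicates of 30% or more, whatever share of single replicates reach that level; inconclusive = mean inhibition below 30% while every single replicate reaches 30%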
HIV Env fusion – blocks HIV Env-driven cell-cell fusion; AID 651610; HeLa-JRFL Env/CEM21 cell fusion, luciferase; inhibition, % at 12.3 µM; 360,000 compounds, 1.1% hits;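 active = mean replicate inhibition score of at least 50 and every replicate individually at or above 50; inconclusive = only one of the two criteria met; inactive = mean below 50 and not all replicates reaching 50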;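 also: 0% = plate neutral controls and 100% = maraviroc near 300 nM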
INS-1E GSIS act – GLuc luminescence reporter in INS-1E cells, primary screen for activators of glucose-dependent secretion of insulin; 370,000 compounds, 0.61% hits; activation, % at 16.6 µM; INS-1E GLuc reporter insulin secretion, 2-3 h;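 active = lowest replicate activation of at least 40%, so every replicate reaches that level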;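 also: 0% = median of neutral control wells and 100% = median of IBMX positive control wells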
ERp5 inh – inhibitors of human ERp5 | ERp5 insulin aggregation, absorbance 650 nm, 90 min | inhibition, % at 9.99 µM | 350,000 compounds, 0.05% hits;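 active = mean replicate inhibition above about 25%, with every replicate also reaching it, limit read from the data, passing the limit was not always enough; inconclusive = only one of those two criteria met; inactive = neither criterion met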
Target sequence (Q15084 whole entry, looked up): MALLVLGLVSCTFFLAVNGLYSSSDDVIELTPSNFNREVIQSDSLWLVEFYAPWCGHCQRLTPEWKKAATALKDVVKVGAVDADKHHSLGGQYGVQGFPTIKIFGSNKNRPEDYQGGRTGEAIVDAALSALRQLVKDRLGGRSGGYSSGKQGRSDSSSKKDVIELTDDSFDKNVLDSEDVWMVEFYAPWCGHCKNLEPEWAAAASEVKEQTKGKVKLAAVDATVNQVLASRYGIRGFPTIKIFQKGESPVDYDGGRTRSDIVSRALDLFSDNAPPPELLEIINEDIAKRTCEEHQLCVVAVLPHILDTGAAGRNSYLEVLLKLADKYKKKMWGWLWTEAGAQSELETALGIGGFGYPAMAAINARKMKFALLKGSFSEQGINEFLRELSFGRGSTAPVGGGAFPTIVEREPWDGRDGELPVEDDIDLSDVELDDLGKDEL
FN deposition inh – fibronectin deposition inhibition | AH1F fibroblasts, Alexa488-fibronectin deposition fluorescence, overnight | inhibition, % at 12.6 µM | 350,000 compounds, 0.086% hits | AID 743247;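 active = mean inhibition across replicates of 30% or more, regardless of how many single replicates reach that level; inconclusive = mean under 30% yet at least half of replicates reach 30%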;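 also: positive control wells lacked labelled fibronectin entirely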
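material = AH1F fibroblast monolayer depositing Alexa488-labelled fibronectin into matrix | amount = 10000 AH1F cells/well | buffer or medium = DMEM plus 2% serum, read in PBS | incubation = 1 h cell adhesion before compound, then overnight fibronectin incubation | detection = fluorescence at 485 nm excitation, 525 nm emission | evaluation = percent inhibition as loss of matrix-bound fibronectin fluorescence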
* = called active by the depositor; ? = inconclusive; . = no result given; ! = repeats disagree; [ ] = another dose, or the depositor's remark. Only some compounds are listed: those with a hit (about 1.4% of all), similar ones and a draw of the others.

SMILES	PDI inh	HIV Env fusion	INS-1E GSIS act	ERp5 inh	FN deposition inh
Cc1ccccc1NC(=O)CN1C(=O)S/C(=C/c2cccnc2)C1=O	-0.7	1.4	40.0*	5.1	-0.9
CCc1nnc(NC(=O)CSc2nc3cc4c(cc3cc2CC)OCCO4)s1	6.9	.	49.4*	.	.
C[C@H](CO)N1C[C@H](C)[C@H](CN(C)S(=O)(=O)c2cccs2)Oc2ccc(NC(=O)CCN3CCOCC3)cc2CC1=O	.	55.5*[16.7 µM]	16.0	-1.0	.
O=C1[C@H]2[C@@H](c3ccc(F)cc3)N3C(=O)N(c4cccc(Br)c4)C(=O)[C@@]3(Cc3ccccc3)[C@H]2C(=O)N1C1CCCCC1	3.3	107.4*	6.8	2.0	-0.4
CC(C)(C)C1CCC2(CC1)NC(=S)N(c1ccccc1)N2 (stereo not given)	8.6	-44.8	.	.	-7.6
Cc1sc2nc(CSCC(=O)Nc3ccc(C(F)(F)F)cc3)[nH]c(=O)c2c1C	-2.4	77.8*	-15.8	1.1	-3.7
COc1ccc([Si](C)(C)[C@@H]2[C@@H](CCO)O[C@]3(C(=O)N4c5c(cc(OC)cc53)C(C)=CC4(C)C)[C@H]2C)cc1	.	89.6*[16.7 µM]	.	6.1	.
COc1ccc(/C=N/OCC(=O)N=Nc2c(O)[nH]c3ccc(Br)cc23)cc1	0.4	-5.5	-3.4	-0.4	.
CCNC(=O)C[C@@H]1CC[C@H]2[C@H](COc3ccc(NC(=O)Nc4ccc(C)cc4)cc3C(=O)N2C)O1	.	14.8[16.7 µM]	-5.8	3.5	-9.9
CO[C@@H]1CN(C)C(=O)c2ccc(NC(=O)C3CC3)cc2OC[C@H](C)N(CC2CCOCC2)C[C@@H]1C	.	35.3[16.7 µM]	4.3	0.1	6.1
C[C@@H]1CN([C@H](C)CO)C(=O)c2cccc(NS(=O)(=O)c3cccs3)c2O[C@@H]1CN(C)Cc1ccc(Cl)c(Cl)c1	.	89.7*[16.7 µM]	-42.9	1.8	.
Cc1ccc(N2C(=O)CC(c3c[nH]c4ccccc34)C2=O)cc1 (stereo not given)	8.8	-33.4	-19.5	-4.7	6.0
COc1ccc(-c2cnc(N)nc2-c2ccc(OC)cc2)cc1	-4.0	35.7	52.0*	3.0	6.0
CC/C(=C/c1ccccc1)c1cccc2[nH]c3c(OC)cccc3c12	0.3	58.1*	1.4	-1.0	0.1
CSCCC(NS(=O)(=O)c1ccc2c(c1)oc(=O)n2C)C(=O)NC1CCN(Cc2ccccc2)CC1 (stereo not given)	4.2	-1.7	2.5	-2.6	.
Cc1noc(C)c1S(=O)(=O)Nc1ccc2c(c1)C(=O)N([C@@H](C)CO)C[C@H](C)[C@H](CN(C)Cc1ccc(C(F)(F)F)cc1)O2	.	-9.8[16.7 µM]	-32.7	-5.5	0.2
COCCCNc1ccn2nc(-c3ccccc3)cc2n1	2.9	62.9*	0.1	-5.5	-7.7
CCCCCCCCCCCCCCCC(=O)OCC1OC(n2ccc(N)nc2=O)C(O)C1O (stereo not given)	0.1	75.2*	.	-4.0	-6.7
C=CCN1C(=O)[C@]2(O[C@H](CCn3cc(CCO)nn3)[C@@H]([Si](C)(C)c3ccc(OC)cc3)[C@@H]2C)c2cc(N3C(=O)c4cccc5cccc3c45)ccc21	.	69.5*[16.7 µM]	.	-4.0	.
Cc1ccccc1CSCc1nc(N)nc(Nc2ccccc2C)n1	2.5	-18.2	9.7	7.0	-4.6
CC(C)NC(=O)N(C)C[C@@H]1Oc2ccc(NC(=O)C3CCCCC3)cc2CC(=O)N([C@@H](C)CO)C[C@H]1C	.	19.6[16.7 µM]	17.2	0.3	.
CC1=NN(C(N)=S)C(=O)C1N=Nc1ccccc1C (stereo not given)	11.6	.	65.0*	.	.
CC(=O)C1=C(O)C(=O)N(c2ccc(O)cc2)C1c1ccc([N+](=O)[O-])cc1 (stereo not given)	1.6	16.4	5.8	-1.7	36.0*
C[C@H]1CN(C)C(=O)c2cccnc2O[C@@H]1CN(C)C	.	.	8.5	.	-5.1
N#CC1C(=O)c2ccccc2C1c1ccccc1 (stereo not given)	0.6	-396.2	1.3	5.5	37.9*
SMILES	PDI inh	HIV Env fusion	INS-1E GSIS act	ERp5 inh	FN deposition inh
CCc1nc2c(nnn2Cc2ccc(F)cc2)c(=O)[nH]1	-8.2	.	60.1*	-4.4	.
O=C(C[C@@H]1C[C@@H]2c3cc(NC(=O)CC4CC4)ccc3O[C@@H]2[C@H](CO)O1)NCc1ccc(-c2ccccc2)cc1	.	-15.3[16.7 µM]	10.5	-9.2	-11.1
Fc1ccccc1-c1ccc(C2[C@@H]3CN(Cc4ccccc4)C[C@H]2N3)cc1 (stereo not given in full)	.	.	47.2*!	.	1.4
COc1ccc(Nc2cc(C)nc(NCc3ccccc3)n2)cc1	-5.5	71.0*	.	1.5	11.9
O=C1CCCC2=C1C(c1ccccc1)C1C(=O)c3ccccc3C1=N2 (stereo not given)	2.7	30.4	-40.0	.	-14.8
CC(=O)NC(c1ccc(C)cc1)c1cc([N+](=O)[O-])c2cccnc2c1O (stereo not given)	-6.5	47.8*	11.2	4.0	8.1
CCOc1ccc(/C=C/C(=O)c2ccc(-c3ccccc3)cc2)cc1	-17.4	-14.5	46.7*	.	.
O=C(O)CSc1nc2sc3c(c2c(=O)n1-c1ccccc1)CCC3	-5.9	-0.7	-0.4	5.4	-4.6
Cc1cccc(Nc2nc(N)c([N+](=O)[O-])c(NCc3ccco3)n2)c1	1.2	.	40.3	-3.6	13.5
CC(C)(C)c1cc(NCCCn2ccnc2)n2ncc(-c3ccc(Cl)cc3)c2n1	11.4	?	817.1*	.	6.0
CCOc1nc(NC(=O)NS(=O)(=O)Oc2ccccc2Cl)nc(-c2ccccc2)n1	-3.3	-14.7	59.9*	.	3.7
COc1ccc(OC)c(NC(=O)C2CCN(c3cc(-c4ccccc4)nc4ncnn34)CC2)c1	7.9	3.7	.	.	.
CCC(=O)N1[C@H](CO)[C@H](c2ccc(-c3ccc(F)cc3)cc2)[C@H]1CNC(C)=O	.	.	-8.6	.	-17.5
C[C@H](CO)N1C[C@H](C)[C@@H](CN(C)S(=O)(=O)c2ccc(Cl)cc2)Oc2ccc(NC(=O)C3CC3)cc2CC1=O	.	.	-7.8	2.3	-0.6
C[C@@H]1CCCCO[C@H](CN(C)S(=O)(=O)c2ccc(F)cc2)[C@@H](C)CN([C@@H](C)CO)C(=O)c2cc(NS(=O)(=O)c3ccccc3)ccc2O1	.	-53.5[16.7 µM]	-19.6	4.1	.
CSC1SCC2C(=O)N(C)C(C(C)C)C(=O)OCC(NC(=O)c3cnc4ccccc4n3)C(=O)NC(C)C(=O)N(C)C1C(=O)N(C)C(C(C)C)C(=O)OCC(NC(=O)c1cnc3ccccc3n1)C(=O)NC(C)C(=O)N2C (stereo not given)	0.8	84.2*	-0.4	2.8	0.2
CCc1ccccc1Nc1nc(N)nc(COC(=O)c2cccn2C)n1	0.0	-33.1	3.9	.	4.8

Assay outcomes: PubChem, Broad Institute
